# Measurements reported in ChEMBL document CHEMBL1649446, “Comparative antipneumococcal activities of sulopenem and other drugs” (2009).
# What was measured:
# Type in all cases: functional
# [1] = system: Streptococcus pneumoniae; assay: Antimicrobial activity against Streptococcus pneumoniae isolate 3791 by agar dilution method
# Outline: (§1)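 Agar dilution MIC on Mueller-Hinton agar with 5% sheep blood, inocula 10^4 CFU/spot; amoxicillin-clavulanate combined 1:2; S. pneumoniae ATCC 49619 quality control each run.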
# [2] = system: Streptococcus pneumoniae; assay: Antimicrobial activity against Streptococcus pneumoniae isolate 3260 by agar dilution method
# [3] = system: Streptococcus pneumoniae; assay: Antimicrobial activity against Streptococcus pneumoniae 10 by time-kill analysis
# Outline: (§2)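 Time-kill in cation-adjusted Mueller-Hinton broth with 5% lysed horse blood; inocula 5 × 105 to 5 × 10^6 CFU/ml; drugs at MIC, 2× and 4× MIC; 35°C shaking water bath; viable counts at 0, 3, 6, 12, 24 h. Bactericidal = ≥3 log10 CFU/ml (99.9%) drop from original inoculum; 90%/99%/99.9% killing scored per strain.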
# [4] = system: Streptococcus pneumoniae; assay: Antimicrobial activity against Streptococcus pneumoniae isolate 1424 by agar dilution method; outline: as §1
# [5] = system: Streptococcus pneumoniae; assay: Antimicrobial activity against Streptococcus pneumoniae isolate 37 by agar dilution method; outline: as §1
# [6] = system: Streptococcus pneumoniae; assay: Antimicrobial activity against Streptococcus pneumoniae isolate 4755 by agar dilution method; outline: as §1
# [7] = system: Streptococcus pneumoniae; assay: Antimicrobial activity against Streptococcus pneumoniae isolate 1055 by agar dilution method
# [8] = system: Streptococcus pneumoniae; assay: Antimicrobial activity against Streptococcus pneumoniae isolate 2880 by agar dilution method; outline: as §1
# [9] = system: Streptococcus pneumoniae; assay: Antimicrobial activity against Streptococcus pneumoniae isolate 1394 by agar dilution method
# [10] = system: Streptococcus pneumoniae; assay: Antimicrobial activity against Streptococcus pneumoniae isolate 3275 by agar dilution method; outline: as §1
# [11] = system: Streptococcus pneumoniae; assay: Antimicrobial activity against penicillin-resistant Streptococcus pneumoniae by agar dilution method; outline: as §1
# [12] = system: Streptococcus pneumoniae; assay: Antimicrobial activity against Streptococcus pneumoniae isolate 3263 by agar dilution method
# [13] = system: Streptococcus pneumoniae; assay: Antimicrobial activity against Streptococcus pneumoniae 1 by time-kill analysis
# Outline: as §2, with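 “12 and” for “12,”, “if” for “=”, “reduction” for “drop”, “90% and 99%” for “90%/99%/99.9%”, “also scored.” for “scored per strain.”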
# [14] = system: Streptococcus pneumoniae; assay: Antimicrobial activity against Streptococcus pneumoniae isolate 2617 by agar dilution method; outline: as §1
# [15] = system: Streptococcus pneumoniae; assay: Antimicrobial activity against Streptococcus pneumoniae 11 by time-kill analysis; outline: as §2
# [16] = system: Streptococcus pneumoniae; assay: Antimicrobial activity against Streptococcus pneumoniae 12 by time-kill analysis; outline: as §2
# [17] = system: Streptococcus pneumoniae; assay: Antimicrobial activity against Streptococcus pneumoniae 8 by time-kill analysis; outline: as §2
# [18] = system: Streptococcus pneumoniae; assay: Antimicrobial activity against Streptococcus pneumoniae isolate 4747 by agar dilution method; outline: as §1
# [19] = system: Streptococcus pneumoniae; assay: Antimicrobial activity against penicillin-intermediate Streptococcus pneumoniae by agar dilution method
# [20] = system: Streptococcus pneumoniae; assay: Antimicrobial activity against Streptococcus pneumoniae 6 by time-kill analysis; outline: as §2
# [21] = system: Streptococcus pneumoniae; assay: Antimicrobial activity against Streptococcus pneumoniae isolate 3282 by agar dilution method
# [22] = system: Streptococcus pneumoniae; assay: Antimicrobial activity against Streptococcus pneumoniae isolate 1146 by agar dilution method; outline: as §1
# [23] = system: Streptococcus pneumoniae; assay: Antimicrobial activity against Streptococcus pneumoniae isolate 3455 by agar dilution method
# [24] = system: Streptococcus pneumoniae; assay: Antimicrobial activity against Streptococcus pneumoniae 4 by time-kill analysis; outline: as §2
# [25] = system: Streptococcus pneumoniae; assay: Antimicrobial activity against Streptococcus pneumoniae isolate 2686 by agar dilution method; outline: as §1
# [26] = system: Streptococcus pneumoniae; assay: Antimicrobial activity against Streptococcus pneumoniae 3 by time-kill analysis; outline: as §2
# [27] = system: Streptococcus pneumoniae; assay: Antimicrobial activity against Streptococcus pneumoniae isolate 3374 by agar dilution method; outline: as §1
# [28] = system: Streptococcus pneumoniae; assay: Antimicrobial activity against Streptococcus pneumoniae isolate 3481 by agar dilution method; outline: as §1
# [29] = system: Streptococcus pneumoniae; assay: Antimicrobial activity against Streptococcus pneumoniae isolate 1147 by agar dilution method; outline: as §1
# [30] = system: Streptococcus pneumoniae; assay: Antimicrobial activity against Streptococcus pneumoniae isolate 1384 by agar dilution method; outline: as §1
# [31] = system: Streptococcus pneumoniae; assay: Antimicrobial activity against Streptococcus pneumoniae isolate 24 by agar dilution method
# [32] = system: Streptococcus pneumoniae; assay: Antimicrobial activity against Streptococcus pneumoniae isolate 3458 by agar dilution method
# [33] = system: Streptococcus pneumoniae; assay: Antimicrobial activity against Streptococcus pneumoniae 5 by time-kill analysis
# Outline: as §2, with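 “12 and” for “12,”, “if” for “=”, “reduction” for “drop”, “90% and 99%” for “90%/99%/99.9%”, “also scored.” for “scored per strain.”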
# [34] = system: Streptococcus pneumoniae; assay: Antimicrobial activity against Streptococcus pneumoniae isolate 33 by agar dilution method; outline: as §1
# [35] = system: Streptococcus pneumoniae; assay: Antimicrobial activity against Streptococcus pneumoniae isolate 3681 by agar dilution method; outline: as §1
# [36] = system: Streptococcus pneumoniae; assay: Antimicrobial activity against Streptococcus pneumoniae isolate 2688 by agar dilution method; outline: as §1
# [37] = system: Streptococcus pneumoniae; assay: Antimicrobial activity against Streptococcus pneumoniae 7 by time-kill analysis; outline: as §2
# [38] = system: Streptococcus pneumoniae; assay: Antimicrobial activity against Streptococcus pneumoniae isolate 2874 by agar dilution method; outline: as §1
# [39] = system: Streptococcus pneumoniae; assay: Antimicrobial activity against Streptococcus pneumoniae isolate 3412 by agar dilution method; outline: as §1
# [40] = system: Streptococcus pneumoniae; assay: Antimicrobial activity against Streptococcus pneumoniae isolate 3587 by agar dilution method
# [41] = system: Streptococcus pneumoniae; assay: Antimicrobial activity against Streptococcus pneumoniae 9 by time-kill analysis
# Outline: as §2, with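 “12 and” for “12,”, “if” for “=”, “reduction” for “drop”, “90% and 99%” for “90%/99%/99.9%”, “also scored.” for “scored per strain.”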
# [42] = system: Streptococcus pneumoniae; assay: Antimicrobial activity against Streptococcus pneumoniae 2 by time-kill analysis; outline: as §2
# [43] = system: Streptococcus pneumoniae; assay: Antimicrobial activity against penicillin-susceptible Streptococcus pneumoniae by agar dilution method
# [44] = system: Streptococcus pneumoniae; assay: Antimicrobial activity against Streptococcus pneumoniae isolate 1564 by agar dilution method
# [45] = system: Streptococcus pneumoniae; assay: Antimicrobial activity against Streptococcus pneumoniae 19A by agar dilution method; outline: as §1
# [46] = system: Streptococcus pneumoniae; assay: Antimicrobial activity against Streptococcus pneumoniae isolate 3346 by agar dilution method
# [47] = system: Streptococcus pneumoniae; assay: Antimicrobial activity against Streptococcus pneumoniae isolate 1397 by agar dilution method; outline: as §1
structure (smiles),measurement,setting,value
C[C@@H](O)[C@H]1C(=O)N2C(C(=O)O)=C(SCCNC=N)C[C@H]12 [IMIPENEM ANHYDROUS],MIC,[1],0.125 µg/mL
same,MIC,[2],0.25 µg/mL
same,MIC,[3],0.03 µg/mL
same,MIC,[4],0.25 µg/mL
same,MIC,[5],0.25 µg/mL
same,MIC,[6],0.125 µg/mL
same,MIC,[7],0.25 µg/mL
same,MIC,[8],0.25 µg/mL
same,MIC,[9],0.25 µg/mL
same,MIC,[10],0.03 µg/mL
same,MIC50,[11],0.25 µg/mL
same,MIC90,[11],0.25 µg/mL
same,MIC,[12],0.06 µg/mL
same,MIC,[13],4 ng/mL
same,MIC,[14],0.125 µg/mL
same,MIC,[15],0.25 µg/mL
same,MIC,[16],0.25 µg/mL
same,MIC,[17],0.25 µg/mL
same,MIC,[18],0.125 µg/mL
same,MIC50,[19],0.03 µg/mL
same,MIC90,[19],0.125 µg/mL
same,MIC,[20],0.03 µg/mL
same,MIC,[21],0.125 µg/mL
same,MIC,[22],0.5 µg/mL
same,MIC,[23],0.5 µg/mL
same,MIC,[24],0.25 µg/mL
same,MIC,[25],0.25 µg/mL
same,MIC,[26],0.06 µg/mL
same,MIC,[27],0.125 µg/mL
same,MIC,[28],0.125 µg/mL
same,MIC,[29],0.5 µg/mL
same,MIC,[30],0.125 µg/mL
same,MIC,[31],0.25 µg/mL
same,MIC,[32],0.5 µg/mL
same,MIC,[33],0.5 µg/mL
same,MIC,[34],0.5 µg/mL
same,MIC,[35],0.125 µg/mL
same,MIC,[36],0.25 µg/mL
same,MIC,[37],0.5 µg/mL
same,MIC,[38],0.25 µg/mL
same,MIC,[39],0.125 µg/mL
same,MIC,[40],0.125 µg/mL
same,MIC,[41],0.03 µg/mL
same,MIC,[42],4 ng/mL
same,MIC50,[43],8 ng/mL
same,MIC90,[43],8 ng/mL
same,MIC,[44],0.125 µg/mL
same,MIC50,[45],0.5 µg/mL
same,MIC90,[45],0.5 µg/mL
same,MIC,[46],0.25 µg/mL
same,MIC,[47],0.25 µg/mL
